Measured values from different studies.
Compare with care: the assays were run in different laboratories.
Target: Casein kinase I isoform alpha-like (CSNK1A1L, Homo sapiens, UniProt Q8N752)
One construct used (Q8N752 1-337): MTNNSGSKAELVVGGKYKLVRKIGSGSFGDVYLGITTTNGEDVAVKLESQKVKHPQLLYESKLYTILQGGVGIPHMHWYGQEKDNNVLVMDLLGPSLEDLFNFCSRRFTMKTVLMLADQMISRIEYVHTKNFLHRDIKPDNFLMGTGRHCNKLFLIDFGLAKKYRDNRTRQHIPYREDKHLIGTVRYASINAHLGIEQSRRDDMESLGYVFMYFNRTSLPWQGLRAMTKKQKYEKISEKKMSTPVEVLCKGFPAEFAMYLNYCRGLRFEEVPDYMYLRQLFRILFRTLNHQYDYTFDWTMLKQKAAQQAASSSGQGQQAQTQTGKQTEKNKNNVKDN

Compound	effect on	method	concentration	remaining binding
CNCc1ccccc1-c1csc([C@@H](C)Nc2nc(C)nc3cc(OC)c(OC)cc23)c1	cell-free assay	competition with immobilised ligand	1 µM	100%
CN(C)c1nccc(-c2cnn3ncccc23)n1	binding	–	1 µM	98%
CNC(=O)[C@@H]1CC[C@@H](n2c(-c3ccc4cnccc4c3)nc3ccc(C(=O)NCc4cccc(C(N)=O)c4)cc32)C1	binding	competition with immobilised ligand	1 µM	100%
O=C(c1ccc(Nc2ncc(Cl)c(-c3cc4ccccc4s3)n2)cc1)N1CCC(N2CCCC2)CC1	binding	competition with immobilised ligand	1 µM	100%
COc1ccnn2ncc(-c3ccnc(N(C)C)n3)c12	binding	–	1 µM	91%
COc1ncc2cc3ccccc3nc2c1C#N	cell-free assay	competition with immobilised ligand	5 µM	100%
N[C@@H]1CCN(c2nccc(-c3cnn4ncccc34)n2)C1	binding	–	1 µM	100%
CCN1CCN(Cc2ccc(C(=O)Nc3ccc(C)c(Oc4ccc5c(c4)CC(=O)N5)c3)cc2C(F)(F)F)CC1	binding	competition with immobilised ligand	1 µM	100%
CN(C(=O)c1ccccc1)c1cc(N(C)c2ccc3c(c2)CCc2ccc(C(=O)NCCN4CCOCC4)cc2C3=O)ccc1F	cell-free assay	competition with immobilised ligand	1 µM	100%
c1cncc(-c2cccc(Nc3nccc(NC4CCCCC4)n3)c2)c1	binding	competition with immobilised ligand	10 µM	92%
O=C(NCCCN1CCOCC1)c1ccc(Nc2ncc(Cl)c(-c3ccc(Cl)s3)n2)cc1	binding	competition with immobilised ligand	1 µM	100%
CNC(=O)Nc1ccc2c(c1)CC[C@@]21OC(=O)N(CC(=O)N(Cc2ccc(F)cc2)[C@@H](C)C(F)(F)F)C1=O	cell-free assay	competition with immobilised ligand	1 µM	88%
C[C@@H]1CCN(c2nccc(-c3cnn4ncccc34)n2)C1	binding	–	1 µM	81%
C[C@H](c1ccnc(Nc2nc3ccc(-c4cc(N(C)C)ncn4)cc3[nH]2)c1)N1CCN(C(=O)CC(F)(F)F)CC1	cell-free assay	competition with immobilised ligand	0.1 µM	94%
O=C(c1ccc(Nc2ncc(Cl)c(-c3ccc(Cl)s3)n2)cc1)N1CCC(N2CCCC2)CC1	binding	competition with immobilised ligand	1 µM	100%
CN(C)C(=O)Cn1cc(-c2nc([C@@](C)(c3ccc(-c4cnc(N)nc4)cc3)C3CC3)no2)cn1	cell-free assay	competition with immobilised ligand	1 µM	100%
O=C(Nc1c[nH]nc1C(=O)NC1CCNCC1)c1cc(F)cc(F)c1	binding	competition with immobilised ligand	1 µM	84%
CN(CCCC(F)(F)F)c1nccc(-c2cnn3ncccc23)n1	binding	–	1 µM	91%
C=CC(=O)N1CCC(C(=O)NCC(=O)N2CCN(c3nc(-c4cnc(N)nc4C(F)F)nc(N4CCOCC4)n3)CC2)CC1	binding	competition with immobilised ligand	1 µM	100%
CN(C)c1ncc(F)c(-c2cnn3ncccc23)n1	binding	–	1 µM	100%
COc1ccc2c(c1)O[C@H](c1ccc(OC)c(OC)c1)C[C@@H]2NC(=O)C1(c2ccc3c(c2)OC(F)(F)O3)CC1	cell-free assay	competition with immobilised ligand	1 µM	100%
